In assay [1] the test system is HeLa. Kind of assay: Cytotoxicity against human HeLa cells after 48 hrs by MTT assay. The class given is functional, cell-based. An outline of the steps:
(§1)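 Cells kept in DMEM with 10% FBS, penicillin and streptomycin at 37 °C, 5% CO2. Seeded at 2 × 10^4 cells/well, allowed to adhere for 24 h, then exposed for 48 h to graded compound concentrations […], with 5-fluorouracil as positive control. MTT (5 mg/mL stock) added for 4 h at 37 °C, formazan dissolved in DMSO, read at 570 nm. IC50 is the mean of three independent experiments run in duplicate.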
(In general: Tetrazolium assays rely on reduction of a dye to a coloured formazan, in cell work by metabolically active cells.)

A short description of assay [2]: Cytotoxicity against human MNK45 cells after 48 hrs by MTT assay. The class given is functional, cell-based. As to conditions: MNK45, 48 h. In short, it runs like this: as §1

`COC(=O)C1=CO[C@@H](O[C@@H]2O[C@H](CO)[C@@H](O)[C@H](O)[C@H]2O)[C@@H]2[C@H](C)O[C@@H](OC)C[C@H]12`: the IC50 in assay [1] and in assay [2] was more than 50 µM each time.
Take `C[C@@H]1[C@H]2OC[C@@H]3[C@@H]1C[C@H](O)[C@@]3(C)O2`: the IC50 in assay [1] and in assay [2] was more than 50 µM throughout.
For `C[C@H]1[C@H]2OC[C@@H]3[C@@H]1C[C@H](O)[C@@]3(C)O2`, the IC50 in assay [1] and in assay [2] was more than 50 µM each time.
Regarding `COC(=O)C1=CO[C@@H](O[C@@H]2O[C@H](CO)[C@@H](O)[C@H](O)[C@H]2O)[C@@H]2[C@H](C)O[C@H](OC)C[C@H]12`, the IC50 in assay [1] and in assay [2] was more than 50 µM in each case.
For `COC(=O)C1=CO[C@@H](O[C@@H]2O[C@H](CO)[C@@H](O)[C@H](O)[C@H]2O)[C@@H]2[C@H](C)O[C@H](O)C[C@H]12`, the IC50 in assay [1] and in assay [2] was more than 50 µM each time.
Turning to `O=c1[nH]cc(F)c(=O)[nH]1` [FLUOROURACIL], the IC50 in assay [1] worked out at 9.5 µM; in assay [2], 12 µM.
The like results for `C[C@@H]1C(=O)OC[C@H]2[C@@H]1C[C@H](O)[C@@]2(C)O` [ISOPATRISCABROL] were, in that order, 24.5 µM and more than 50 µM.
With `C=C1COC(=O)[C@H]2[C@@H]1C[C@H](O)[C@@]2(C)O` [JATAMANIN A], the half-inhibitory concentration (IC50) in assay [1] and in assay [2] was more than 50 µM in each case.
Consider `COC(=O)C1=CO[C@@H](O[C@@H]2O[C@H](CO)[C@@H](O)[C@H](O)[C@H]2O)[C@@H]2[C@H](C)O[C@@H](O)C[C@H]12` [MORRONISIDE], for which the IC50 in assay [1] and in assay [2] was more than 50 µM throughout.
`C=C(CO)[C@H]1C[C@H](OC(=O)CC(C)C)[C@@](C)(O)[C@H]1CO[C@@H]1O[C@H](CO)[C@@H](O)[C@H](O)[C@H]1O` [PATRINIOSIDE]: the half-maximal inhibitory concentration (IC50) in assay [1] was more than 50 µM; in assay [2], 23.8 µM.
With `C[C@@H]1C[C@@H]2OC=C(C=O)[C@@H]2[C@@H]1CO[C@@H]1O[C@H](CO)[C@@H](O)[C@H](O)[C@H]1O` [PATRIRIDOSIDE D], the IC50 in assay [1] is more than 50 µM; in assay [2], 15.6 µM.
The matching figures for `C[C@H]1C(=O)OC[C@H]2[C@@H]1CC[C@@]2(C)O[C@@H]1O[C@H](CO)[C@@H](O)[C@H](O)[C@H]1O` [PATRIRIDOSIDE E]: more than 50 µM and more than 50 µM.
Take `C[C@H]1[C@H]2C[C@H](O)[C@@](C)(O[C@@H]3O[C@H](CO)[C@@H](O)[C@H](O)[C@H]3O)[C@H]2CO[C@@H]1O` [PATRIRIDOSIDE F]: the concentration for half-maximal inhibition (IC50) in assay [1] and in assay [2] was more than 50 µM each time.
`C=C1CO[C@]2(CO[C@@H]3O[C@H](CO)[C@@H](O)[C@H](O)[C@H]3O)C(C)=CC[C@H]12` [PATRIRIDOSIDE G]: the 50% inhibitory concentration (IC50) in assay [1] was more than 50 µM; in assay [2], 8.7 µM.
For the compound `C=C1CO[C@]2(CO[C@@H]3O[C@H](CO[C@@H]4OC[C@](O)(CO)[C@H]4O)[C@@H](O)[C@H](O)[C@H]3O)C(C)=CC[C@H]12` [PATRIRIDOSIDE H], the 50% inhibitory concentration (IC50) in assay [1] was more than 50 µM; in assay [2], 9.4 µM.
The like results for `CC1=CC[C@@H]2[C@H](C)CO[C@]12CO[C@@H]1O[C@H](CO[C@@H]2OC[C@](O)(CO)[C@H]2O)[C@@H](O)[C@H](O)[C@H]1O` [PATRIRIDOSIDE I] were, in that order, more than 50 µM and 30.9 µM.
For `C[C@H]1C(=O)OC[C@H]2[C@@H]1C[C@H](O)[C@@]2(C)O` [PATRISCABROL], the IC50 in assay [1] and in assay [2] was more than 50 µM throughout.
As for `C[C@H]1C(=O)OC[C@H]2[C@@H]1C[C@H](O[C@@H]1O[C@H](CO)[C@@H](O)[C@H](O)[C@H]1O)[C@@]2(C)O` [PATRISCABROSIDE I], the 50% inhibitory concentration (IC50) in assay [1] and in assay [2] was more than 50 µM in each case.
As to `C[C@H]1C(=O)OC[C@H]2[C@@H]1CC[C@@]2(C)O` [SCABROL A], the IC50 in assay [1] and in assay [2] was more than 50 µM throughout.
Consider `C=C[C@H]1[C@H](O[C@@H]2O[C@H](CO)[C@@H](O)[C@H](O)[C@H]2O)OC=C2C(=O)OCC[C@H]21` [SWEROSIDE], for which the values for the IC50 in assay [1] and in assay [2] were more than 50 µM and 11.2 µM, respectively.

For orientation: IC50 means the concentration at which inhibition is half-maximal. Lower therefore signals higher potency.

Values taken from ChEMBL document CHEMBL2150941, “Cytotoxic iridoids from the roots of Patrinia scabra” (J Nat Prod, 2012).
